# How the values were obtained:
# Assay type in all cases: functional
# RXF 393 = test: Cytotoxicity against human RXF393 cells assessed as cell growth at 10^-5 M after 48 hrs by SRB assay; conditions: RXF 393, 48 h, read-out: Activity
# Outline: (§1)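 NCI human tumor cell line panel from nine cancer types. Each line was inoculated and preincubated 24–48 h, then exposed to a single concentration (10^-5 M) for 48 h. Growth was read by sulforhodamine B protein staining, measured spectrophotometrically. Value reported as percent growth of treated cells relative to untreated controls.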
# MDA-MB-468 = test: Cytotoxicity against human MDA-MB-468 cells assessed as cell growth at 10^-5 M after 48 hrs by SRB assay; conditions: MDA-MB-468, 48 h, read-out: Activity
# Outline: (§2)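 NCI 60-cell-line one-dose primary screen: cells inoculated and preincubated 24–48 h, then test agent added at a single 10^-5 M concentration for a further 48 h. Endpoint is sulforhodamine B protein staining read spectrophotometrically. Reported as percent growth relative to untreated control cells.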
# MOLT-4 = test: Growth inhibition of human MOLT4 cells after 48 hrs by SRB assay; conditions: MOLT-4, 48 h
# Outline: (§3)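 NCI panel of about 60 human tumor lines, 48 h continuous exposure at five 10-fold dilutions from 10^-4 to 10^-8 M. SRB protein staining was read as absorbance at time zero, in untreated controls and at each concentration. GI50 is the concentration giving 50% lower net protein increase than controls. TGI is where Ti = Tz, and LC50 is 50% protein loss versus start.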
# HOP-62 = test: Growth inhibition of human HOP62 cells after 48 hrs by SRB assay; conditions: HOP-62, 48 h; outline: as §3
# HOP-92 = test: Growth inhibition of human HOP92 cells after 48 hrs by SRB assay; conditions: HOP-92, 48 h; outline: as §3
# NCI-H522 = test: Growth inhibition of human NCI-H522 cells after 48 hrs by SRB assay; conditions: NCI-H522, 48 h; outline: as §3
# SF-295 = test: Growth inhibition of human SF295 cells after 48 hrs by SRB assay; conditions: SF-295, 48 h
# Outline: (§4)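 NCI 60-cell-line human tumor panel. Cells were inoculated and preincubated for 24–48 h, then exposed continuously to compound for 48 h. Primary screen used a single 10^-5 M concentration. Growth was measured by sulforhodamine B protein staining, read spectrophotometrically, and reported as percent growth versus untreated controls. Selected compounds were also run at five 10-fold dilutions (10^-4 to 10^-8 M) to derive GI50 from time-zero-corrected absorbances.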
# SNB-19 = test: Growth inhibition of human SNB19 cells after 48 hrs by SRB assay; conditions: SNB-19, 48 h; outline: as §4
# PC-3 = test: Growth inhibition of human PC3 cells after 48 hrs by SRB assay; conditions: PC-3, 48 h; outline: as §3
# SF-268 = test: Cytotoxicity against human SF268 cells assessed as cell growth at 10^-5 M after 48 hrs by SRB assay; conditions: SF-268, 48 h, read-out: Activity; outline: as §1
# MCF7 = test: Cytotoxicity against human MCF7 cells assessed as cell growth at 10^-5 M after 48 hrs by SRB assay; conditions: MCF7, 48 h, read-out: Activity; outline: as §2
# T47D = test: Cytotoxicity against human T47D cells assessed as cell growth at 10^-5 M after 48 hrs by SRB assay; conditions: read-out: Activity; outline: as §1
# MDA-MB-435 = test: Cytotoxicity against human MDA-MB-435 cells assessed as cell growth at 10^-5 M after 48 hrs by SRB assay; conditions: MDA-MB-435, 48 h, read-out: Activity; outline: as §2
# OVCAR-8 = test: Cytotoxicity against human OVCAR8 cells assessed as cell growth at 10^-5 M after 48 hrs by SRB assay; conditions: OVCAR-8, 48 h, read-out: Activity; outline: as §1
# [1] = read-out: pLC50 (the source's name) (converted)
structure (smiles),measurement,setting,value
CCC1C2CCC(C2)C1NC(=O)CSc1nc2ccccc2c2nc(=O)c(-c3ccc(OC)cc3)nn12 (stereo not drawn),growth at 10 µM,RXF 393,9.46%
same,growth at 10 µM,MDA-MB-468,-59.5%
same,GI50,MOLT-4,1620 nM
same,CC50,MOLT-4; [1],> 50.1 µM
same,TGI,MOLT-4; read-out: pTGI,> 50.1 µM
same,GI50,HOP-62,2450 nM
same,CC50,HOP-62; [1],36.3 µM
same,TGI,HOP-62; read-out: pTGI (converted),11.5 µM
same,GI50,HOP-92,977 nM
same,CC50,HOP-92; [1],25.7 µM
same,TGI,HOP-92; read-out: pTGI (converted),3.98 µM
same,GI50,NCI-H522,1350 nM
same,CC50,NCI-H522; [1],38.9 µM
same,TGI,NCI-H522; read-out: pTGI (converted),7.94 µM
same,GI50,SF-295,3.47 µM
same,CC50,SF-295; [1],> 50.1 µM
same,TGI,SF-295; read-out: pTGI (converted),21.9 µM
same,GI50,SNB-19,3.47 µM
same,CC50,SNB-19; [1],> 50.1 µM
same,TGI,SNB-19; read-out: pTGI (converted),22.4 µM
same,GI50,PC-3,2820 nM
same,CC50,PC-3; [1],> 50.1 µM
same,TGI,PC-3; read-out: pTGI (converted),24.5 µM
same,growth at 10 µM,SF-268,66.3%
same,growth at 10 µM,MCF7,48.2%
same,growth at 10 µM,T47D,-11.3%
same,growth at 10 µM,MDA-MB-435,58.6%
same,growth at 10 µM,OVCAR-8,53.1%

# Source: ChEMBL document CHEMBL1914438, “Synthesis and biological activity of novel N-cycloalkyl-(cycloalkylaryl)-2-[(3-R-2-oxo-2H-[1,2,4]triazino[2,3-c]quinazoline-6-yl)thio]acetamides” (2011)
